Laboratory results as given in the array DNA melting data of Ke et al. (doi:10.1101/2024.01.08.574731).

Tests used:
[1] = folding enthalpy; higher = less favourable; fluorescence melt of hairpins on a sequencing array, two-state fit; conditions: sodium 0.088 M
Summary of the method: (§1)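 Bootstrapped two-state fits yielded melting temperature and folding enthalpy for library hairpins. Cy3 fluorescence, with annealed Cy3 and quencher oligos, was imaged on a sequenced MiSeq flow cell in 50 mM Na-HEPES pH 8.0, 25 mM NaCl in 2.5 °C steps up to 60 °C, and normalised to pre-quench Cy3 and to control constructs. Four replicates were combined by inverse variance, and fitted temperatures were raised by 9.35 °C to match UV melts.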

[2] = melting temperature; fluorescence melt of hairpins on a sequencing array, two-state fit, raised by 9.35 °C to match UV melts; conditions: sodium 0.088 M
Summary of the method: as §1

Sequence | folding enthalpy [1] | Tm [2]
GGTCCACGAAAGTGCACC (((.(((....))).))) | -25.9 kcal/mol | 44.5 °C
GGTCCAGGAAACTGAACC (((.(((....))).))) | -34.6 kcal/mol | 40 °C
GGTCCCGAAAGGGGAACC ((((((....)))..))) | -17.2 kcal/mol | 48.5 °C
GGTCCCGAAAGGGGCACC ((((((....)))..))) | -11.3 kcal/mol | 50.7 °C
GGTCCCGAAAGGGTTACC ((((((....)))..))) | -15.4 kcal/mol | 39.6 °C
GGTCCCGGAAACAGGACC (((((.(....).))))) | -28.6 kcal/mol | 49.7 °C
GGTCCGCCGAAAGGCACC (((..(((....)))))) | -8.71 kcal/mol | 28.3 °C
GGTCCGCGAAAGCGTACC (((.(((....))).))) | -27.2 kcal/mol | 54.1 °C
GGTCCTCGAAAGAGAACC (((.(((....))).))) | -32.2 kcal/mol | 46.8 °C
GGTCCTGGAAACAAGACC ((((.((....)).)))) | -32.1 kcal/mol | 36.2 °C
GGTCCTGGAAACAGAACC (((.(((....))).))) | -29.7 kcal/mol | 38.9 °C
GGTCCTGGAAACAGGATC (.(((((....))))).) | -31.8 kcal/mol | 51 °C
GGTCGAACGAAAGTTACC (((..(((....)))))) | -11.7 kcal/mol | 26.6 °C
GGTCGACGAAAGTCAACC (((.(((....))).))) | -32.2 kcal/mol | 49.9 °C
GGTCGACGAAAGTCTACC (((.(((....))).))) | -34.7 kcal/mol | 49.8 °C
GGTCGAGGAAACTCGGTC (..((((....))))..) | -16.2 kcal/mol | 38.4 °C
GGTCGCCGAAAGGCCACC (((.(((....))).))) | -15.7 kcal/mol | 48.1 °C
GGTCGCGAAAGCGCCACC ((((((....)))..))) | -11.2 kcal/mol | 47.8 °C
GGTCGCGAAAGCGGAACC ((((((....)))..))) | -15.3 kcal/mol | 47.8 °C
GGTCGCGAAAGCGTTACC ((((((....)))..))) | -14.6 kcal/mol | 41.4 °C
GGTCGCTCGAAAGAGACC (((..(((....)))))) | -20.6 kcal/mol | 49.1 °C
GGTCGGCCGAAAGGCACC (((..(((....)))))) | -10.9 kcal/mol | 34.7 °C
GGTCGGCGAAAGCCACC (((.(((....)))))) | -14.8 kcal/mol | 55.3 °C

Sequence | folding enthalpy [1] | Tm [2]
GGTCGGGCGAAAGCCACC (((..(((....)))))) | -11.9 kcal/mol | 34 °C
GGTCGGGGAAACCCGATC (.(((((....))))).) | -32 kcal/mol | 56.7 °C
GGTCGGGGAAACCTGGCC ((.(.((....)).).)) | -28.7 kcal/mol | 48.4 °C
GGTCGGTCGAAAGACACC (((..(((....)))))) | -13.4 kcal/mol | 33.4 °C
GGTCGTCCGAAAGGAACC (((..(((....)))))) | -9.14 kcal/mol | 26.3 °C
GGTCGTCGAAAGACCACC (((.(((....))).))) | -19.8 kcal/mol | 45.9 °C
GGTCGTCGAAAGACTACC (((.(((....))).))) | -30.6 kcal/mol | 48.6 °C
GGTCGTGAAAACGACC ((((((....)))))) | -34.3 kcal/mol | 69.2 °C
GGTCGTGGAAACGCGATC (.(((.(....).))).) | -26.9 kcal/mol | 43.8 °C
GGTCTAGAAATAGACC ((((((....)))))) | -38.1 kcal/mol | 51.8 °C
GGTCTCCGAAAGGACACC (((.(((....))).))) | -24.5 kcal/mol | 42.1 °C
GGTCTCCGAAAGGATACC (((.(((....))).))) | -26.8 kcal/mol | 48.1 °C
GGTCTCGAAAGAGAGACC ((((((....)))..))) | -29.6 kcal/mol | 54.9 °C
GGTCTCGAAAGAGGGACC ((((((....)))..))) | -22.4 kcal/mol | 44 °C
GGTCTCGAAAGAGTAACC ((((((....)))..))) | -21.9 kcal/mol | 35.1 °C
GGTCTCGAAAGAGTGACC ((((((....)))..))) | -24.5 kcal/mol | 39.8 °C
GGTCTCGGAAACGAGGTC (..((((....))))..) | -15.9 kcal/mol | 38.2 °C
GGTCTGCGAAAGCAAACC (((.(((....))).))) | -26.9 kcal/mol | 47.1 °C
GGTCTTGGAAACAAGGCC ((.((((....)))).)) | -48.6 kcal/mol | 54.7 °C
GGTGAAGGAAACCTCACC (((((.(....).))))) | -29.6 kcal/mol | 46.2 °C
GGTGAAGGAAACTTCATC (.(((((....))))).) | -25.3 kcal/mol | 42.1 °C
GGTGACGAAAGTCACACC ((((((....)))..))) | -7.84 kcal/mol | 56 °C
GGTGACGAAAGTCCGACC ((((((....)))..))) | -15.3 kcal/mol | 39 °C

Sequence | folding enthalpy [1] | Tm [2]
GGTGACGAAAGTCCTACC ((((((....)))..))) | -13.8 kcal/mol | 33.5 °C
GGTGACGAAAGTCTACC ((((((....))).))) | -21.4 kcal/mol | 49 °C
GGTGACGGAAACGTTGCC ((..(((....)))..)) | -34.3 kcal/mol | 48.1 °C
GGTGAGCCGAAAGGCACC (((..(((....)))))) | -13.2 kcal/mol | 44.3 °C
GGTGAGCGAAAGCTACC (((.(((....)))))) | -19.2 kcal/mol | 51.7 °C
GGTGAGGGAAACCTCGTC (..((((....))))..) | -13.3 kcal/mol | 33.2 °C
GGTGAGGGAAACTTCACC (((((.(....).))))) | -32.1 kcal/mol | 46.8 °C
GGTGAGTCGAAAGACACC (((..(((....)))))) | -17.9 kcal/mol | 39.5 °C
GGTGATCGAAAGATAACC (((.(((....))).))) | -29.5 kcal/mol | 47.7 °C
GGTGATGGAAACATCACC (((((((....))))))) | -39.6 kcal/mol | 65.6 °C
GGTGATGGAAACATCATC (.(((((....))))).) | -30.6 kcal/mol | 47.8 °C
GGTGATGGAAACATTACC (((.(((....))).))) | -30.2 kcal/mol | 45.2 °C
GGTGATGGAAACGTCACC (((((.(....).))))) | -49.9 kcal/mol | 53.5 °C
GGTGATGGAAACGTTACC (((.(.(....).).))) | -19.2 kcal/mol | 30.4 °C
GGTGCACGAAAGTGAACC (((.(((....))).))) | -35.3 kcal/mol | 61.4 °C
GGTGCAGGAAACTACACC ((((.((....)).)))) | -32.1 kcal/mol | 43.4 °C
GGTGCAGGAAACTGTACC (((.(((....))).))) | -45.4 kcal/mol | 52.6 °C
GGTGCCGAAAGGCAAACC ((((((....)))..))) | -14.6 kcal/mol | 50.9 °C
GGTGCCGAAAGGCACACC ((((((....)))..))) | -6.62 kcal/mol | 58 °C
GGTGCCGAAAGGCCCACC ((((((....)))..))) | -11.4 kcal/mol | 50.6 °C
GGTGCCGAAAGGCGTACC ((((((....)))..))) | -15.5 kcal/mol | 48.5 °C
GGTGCCGGAAACGGTGCC ((..(((....)))..)) | -41.5 kcal/mol | 56.6 °C
GGTGCGACGAAAGTCACC (((..(((....)))))) | -16.5 kcal/mol | 42.5 °C

Sequence | folding enthalpy [1] | Tm [2]
GGTGCGGCGAAAGCCACC (((..(((....)))))) | -14 kcal/mol | 48.2 °C
GGTGCTCCGAAAGGAACC (((..(((....)))))) | -11.3 kcal/mol | 32.5 °C
GGTGCTGCGAAAGCAACC (((..(((....)))))) | -14.4 kcal/mol | 43.8 °C
GGTGCTGGAAACAACACC ((((.((....)).)))) | -37.6 kcal/mol | 46 °C
GGTGCTGGAAACGGTACC (((.(.(....).).))) | -35.8 kcal/mol | 41.2 °C
GGTGGACGAAAGTCGACC (((.(((....))).))) | -39.9 kcal/mol | 57.2 °C
GGTGGAGAAATCCACC ((((((....)))))) | -33.1 kcal/mol | 59.8 °C
GGTGGATCGAAAGATACC (((..(((....)))))) | -18.4 kcal/mol | 35.6 °C
GGTGGCGAAAGCCCAACC ((((((....)))..))) | -14.8 kcal/mol | 42 °C
GGTGGCGAAAGCCCCACC ((((((....)))..))) | -11.1 kcal/mol | 49.8 °C
GGTGGCGAAAGCCTGACC ((((((....)))..))) | -14.2 kcal/mol | 41.9 °C
GGTGGCGGAAACGTCACC ((((.((....)).)))) | -48.2 kcal/mol | 63.3 °C
GGTGGCGGAAACGTCGCC ((.(.((....)).).)) | -39.9 kcal/mol | 54.2 °C
GGTGGGACGAAAGTCACC (((..(((....)))))) | -14.4 kcal/mol | 47 °C
GGTGGGCGAAAGCCAACC (((.(((....))).))) | -28.7 kcal/mol | 64.1 °C
GGTGGGCGAAAGCCACC (((.(((....)))))) | -21.3 kcal/mol | 66.1 °C
GGTGGGGCGAAAGCCACC (((..(((....)))))) | -12.3 kcal/mol | 54.5 °C
GGTGGGGGAAACCCCATC (.(((((....))))).) | -24.2 kcal/mol | 51.3 °C
GGTGGTCGAAAGACGACC (((.(((....))).))) | -38 kcal/mol | 56.8 °C
GGTGGTGGAAACACCATC (.(((((....))))).) | -26.2 kcal/mol | 56.2 °C
GGTGGTGGAAACACCGTC (..((((....))))..) | -22.8 kcal/mol | 55.5 °C
GGTGTAACGAAAGTTACC (((..(((....)))))) | -14.3 kcal/mol | 42.9 °C
